How the values were obtained:
[1] = tested on: K562; test: Cytotoxicity against human K562 cells at 10 uM after 48 hrs by MTT assay; type: functional; details: K562, 48 h
Procedure, shortened: (§1)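 Single-dose screen on the NCI 60-cell-line panel, run to the Developmental Therapeutics Program protocol (one-dose mean graph). Each value is the growth percentage of treated cells against untreated control cells.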

[2] = tested on: HCT-116; test: Growth percent of human HCT116 cells at 10 uM after 48 hrs by MTT assay; details: HCT-116, 48 h
[3] = Cytotoxicity against human CAK1-1 cells at 10 uM after 48 hrs by MTT assay; type: functional; details: CAK1-1, 48 h; procedure, shortened: as §1
[4] = tested on: SK-MEL-2; test: Cytotoxicity against human SK-MEL-2 cells at 10 uM after 48 hrs by MTT assay; type: functional; details: SK-MEL-2, 48 h, values are per cent of control; procedure, shortened: as §1
[5] = tested on: SF-268; test: Cytotoxicity against human SF268 cells at 10 uM after 48 hrs by MTT assay; type: functional; details: SF-268, 48 h, values are per cent of control; procedure, shortened: as §1
[6] = tested on: UACC-257; test: Cytotoxicity against human UACC257 cells at 10 uM after 48 hrs by MTT assay; type: functional; details: UACC-257, 48 h, values are per cent of control
Procedure, shortened: (§2)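 Single-dose screen in the NCI 60-cell-line panel, run according to the Developmental Therapeutics Program protocol (one-dose mean graph). The result is the growth percentage of treated cells relative to untreated control cells.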

[7] = molecular target: T1, Telomerase reverse transcriptase (Homo sapiens, UniProt O14746); test: Effect on human TERT expressed in H1299 cells at 10 uM after 24 hrs by SEAP assay relative to control
T1 sequence (O14746 whole entry): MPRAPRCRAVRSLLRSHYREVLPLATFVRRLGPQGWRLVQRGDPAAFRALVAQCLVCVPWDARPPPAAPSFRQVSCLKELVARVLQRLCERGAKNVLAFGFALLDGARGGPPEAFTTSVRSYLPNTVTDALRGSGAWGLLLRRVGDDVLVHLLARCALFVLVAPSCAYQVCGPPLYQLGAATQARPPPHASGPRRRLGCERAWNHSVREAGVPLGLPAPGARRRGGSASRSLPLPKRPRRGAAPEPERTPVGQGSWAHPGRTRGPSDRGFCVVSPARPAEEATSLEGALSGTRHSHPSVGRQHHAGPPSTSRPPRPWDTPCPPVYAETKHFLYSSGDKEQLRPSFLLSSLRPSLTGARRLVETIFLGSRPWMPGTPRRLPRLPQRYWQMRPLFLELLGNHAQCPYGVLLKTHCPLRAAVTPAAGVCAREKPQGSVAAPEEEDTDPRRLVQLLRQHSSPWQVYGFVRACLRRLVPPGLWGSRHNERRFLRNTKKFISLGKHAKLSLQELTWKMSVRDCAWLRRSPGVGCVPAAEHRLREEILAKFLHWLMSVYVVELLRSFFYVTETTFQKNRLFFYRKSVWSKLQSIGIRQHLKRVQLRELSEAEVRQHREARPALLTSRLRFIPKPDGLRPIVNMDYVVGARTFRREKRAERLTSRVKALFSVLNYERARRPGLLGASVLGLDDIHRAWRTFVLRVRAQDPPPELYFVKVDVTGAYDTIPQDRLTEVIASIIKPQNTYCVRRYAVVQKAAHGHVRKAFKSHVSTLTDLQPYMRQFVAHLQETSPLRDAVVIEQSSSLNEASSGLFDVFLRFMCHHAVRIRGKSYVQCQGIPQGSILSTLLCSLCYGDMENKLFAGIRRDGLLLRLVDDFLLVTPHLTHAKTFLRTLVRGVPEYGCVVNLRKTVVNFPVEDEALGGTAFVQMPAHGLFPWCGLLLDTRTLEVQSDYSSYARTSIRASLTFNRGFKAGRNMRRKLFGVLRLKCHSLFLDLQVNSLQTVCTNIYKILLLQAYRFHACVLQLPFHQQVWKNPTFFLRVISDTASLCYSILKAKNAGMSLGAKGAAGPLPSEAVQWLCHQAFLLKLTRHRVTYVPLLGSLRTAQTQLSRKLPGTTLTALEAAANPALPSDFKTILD

[8] = tested on: SR; test: Cytotoxicity against human SR cells at 10 uM after 48 hrs by MTT assay; type: functional; procedure, shortened: as §2
[9] = tested on: OVCAR-8; test: Cytotoxicity against human OVCAR8 cells at 10 uM after 48 hrs by MTT assay; type: functional; details: OVCAR-8, 48 h; procedure, shortened: as §1
[10] = tested on: NCI-H460; test: Growth percent of human NCI-H460 cells at 10 uM after 48 hrs by MTT assay; details: NCI-H460, 48 h
[11] = tested on: SNB-75; test: Cytotoxicity against human SNB75 cells at 10 uM after 48 hrs by MTT assay; type: functional; details: SNB-75, 48 h, values are per cent of control; procedure, shortened: as §2
[12] = tested on: MCF7; test: Cytotoxicity against human MCF7 cells at 10 uM after 48 hrs by MTT assay; type: functional; details: MCF7, 48 h, values are per cent of control; procedure, shortened: as §1
[13] = tested on: NCI-H322M; test: Cytotoxicity against human NCI-H322M cells at 10 uM after 48 hrs by MTT assay; type: functional; procedure, shortened: as §1
[14] = Cytotoxicity against human TERT immortalized BJ1 cells at 100 uM after 48 hrs by MTT assay relative to control; type: cell-based, BJ
Procedure, shortened: (§3)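 hTERT-immortalized BJ1 fibroblasts were grown in DMEM with 10% FCS, 1 mM pyruvate and 4 mM […]. Cells (about 2 × 10^3 per well) were seeded and held 24 h at 37 °C. Compounds were freshly dissolved in DMSO, diluted into medium and left on the cells 48 h. MTT was added for 4 h, then SDS/DMF lysis buffer for 16 h. Absorbance was read at 550 nm and expressed relative to untreated cells (100%).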

[15] = tested on: COLO 205; test: Cytotoxicity against human COLO205 cells at 10 uM after 48 hrs by MTT assay; type: functional; details: COLO 205, 48 h, values are per cent of control; procedure, shortened: as §1
[16] = tested on: TK-10; test: Cytotoxicity against human TK10 cells at 10 uM after 48 hrs by MTT assay; type: functional; details: TK-10, 48 h, values are per cent of control; procedure, shortened: as §2
[17] = molecular target: T1, Telomerase reverse transcriptase; test: Effect on human TERT expressed in BJ1 cells at 100 uM after 24 hrs by SEAP assay relative to control; details: BJ
[18] = tested on: HOP-92; test: Cytotoxicity against human HOP92 cells at 10 uM after 48 hrs by MTT assay; type: functional; details: HOP-92, 48 h; procedure, shortened: as §1
[19] = tested on: EKVX; test: Cytotoxicity against human EKVX cells at 10 uM after 48 hrs by MTT assay; type: functional; procedure, shortened: as §1
[20] = tested on: CCRF-CEM; test: Cytotoxicity against human CCRF-CEM cells at 10 uM after 48 hrs by MTT assay; type: functional; procedure, shortened: as §1
[21] = tested on: T47D; test: Cytotoxicity against human T47D cells at 10 uM after 48 hrs by MTT assay; type: functional; procedure, shortened: as §2
[22] = tested on: OVCAR-4; test: Cytotoxicity against human OVCAR4 cells at 10 uM after 48 hrs by MTT assay; type: functional; details: OVCAR-4, 48 h; procedure, shortened: as §1
[23] = tested on: Hs-578T; test: Cytotoxicity against human HS578T cells at 10 uM after 48 hrs by MTT assay; type: functional; details: values are per cent of control; procedure, shortened: as §1
[24] = tested on: UACC-62; test: Cytotoxicity against human UACC62 cells at 10 uM after 48 hrs by MTT assay; type: functional; details: UACC-62, 48 h, values are per cent of control; procedure, shortened: as §2
[25] = tested on: UO-31; test: Cytotoxicity against human UO31 cells at 10 uM after 48 hrs by MTT assay; type: functional; details: UO-31, 48 h, values are per cent of control; procedure, shortened: as §2
[26] = tested on: HL-60; test: Cytotoxicity against human HL60 cells at 10 uM after 48 hrs by MTT assay; type: functional; details: HL-60, 48 h; procedure, shortened: as §1
[27] = tested on: NCI-H23; test: Cytotoxicity against human NCI-H23 cells at 10 uM after 48 hrs by MTT assay; type: functional; details: NCI-H23, 48 h; procedure, shortened: as §1
[28] = tested on: Malme-3M; test: Cytotoxicity against human MALME3M cells at 10 uM after 48 hrs by MTT assay; type: functional; details: values are per cent of control; procedure, shortened: as §1
[29] = tested on: 786-0; test: Cytotoxicity against human 786-0 cells at 10 uM after 48 hrs by MTT assay; type: functional; details: 786-0, 48 h; procedure, shortened: as §1
[30] = molecular target: T1, Telomerase reverse transcriptase; test: Effect on human TERT expressed in BJ1 cells at 1 uM after 24 hrs by SEAP assay realtive to control; details: BJ
[31] = tested on: MOLT-4; test: Cytotoxicity against human MOLT4 cells at 10 uM after 48 hrs by MTT assay; type: functional; details: MOLT-4, 48 h; procedure, shortened: as §1
[32] = tested on: OVCAR-3; test: Cytotoxicity against human OVCAR-3 cells at 10 uM after 48 hrs by MTT assay; type: functional; details: OVCAR-3, 48 h; procedure, shortened: as §1
[33] = tested on: RPMI-8226; test: Cytotoxicity against human RPMI-8226 cells at 10 uM after 48 hrs by MTT assay; type: functional; details: RPMI-8226, 48 h; procedure, shortened: as §1
[34] = tested on: MDA-MB-435; test: Cytotoxicity against human MDA-MB-435 cells at 10 uM after 48 hrs by MTT assay; type: functional; details: MDA-MB-435, 48 h; procedure, shortened: as §1
[35] = molecular target: T1, Telomerase reverse transcriptase; test: Effect on human TERT expressed in H1299 cells at 100 uM after 24 hrs by SEAP assay relative to control
[36] = Cytotoxicity against human TERT immortalized BJ1 cells at 10 uM after 48 hrs by MTT assay relative to control; type: cell-based, BJ; procedure, shortened: as §3
[37] = tested on: NCI-H226; test: Cytotoxicity against human NCI-H226 cells at 10 uM after 48 hrs by MTT assay; type: functional; details: NCI-H226, 48 h; procedure, shortened: as §1

CC(=O)Nc1ccc2c(c1)C(=O)c1cc(NC(C)=O)ccc1C2=O
growth percent at 10 µM [1]: 98.5%
growth percent at 10 µM [2]: 102%
growth percent at 10 µM [3]: 105%
growth, % of control at 10 µM [4]: 30.1%
growth, % of control at 10 µM [5]: 114%
growth, % of control at 10 µM [6]: 27%
residual activity [7]: 87%
growth percent at 10 µM [8]: 3.61%
growth percent at 10 µM [9]: 99.8%
growth percent at 10 µM [10]: 109%
growth, % of control at 10 µM [11]: 107%
growth, % of control at 10 µM [12]: 96.9%
growth percent at 10 µM [13]: 97.5%
viability at 48 h, 100 µM [14]: 91%
growth, % of control at 10 µM [15]: 120%
growth, % of control at 10 µM [16]: 118%
residual activity [17]: 117%
growth percent at 10 µM [18]: 101%
growth percent at 10 µM [19]: 95.3%
growth percent at 10 µM [20]: 99.8%
growth percent at 10 µM [21]: 96.2%
growth percent at 10 µM [22]: 104%
growth, % of control at 10 µM [23]: 133%
growth, % of control at 10 µM [24]: 101%
growth, % of control at 10 µM [25]: 96.4%
growth percent at 10 µM [26]: 38.7%
growth percent at 10 µM [27]: 94.2%
growth, % of control at 10 µM [28]: 111%
growth percent at 10 µM [29]: 97.7%
residual activity [30]: 123%
growth percent at 10 µM [31]: 97%
growth percent at 10 µM [32]: 111%
growth percent at 10 µM [33]: 121%
growth percent at 10 µM [34]: 109%
residual activity [35]: 74%
viability at 48 h, 10 µM [36]: 91%

O=C(CCN1CCCC1)Nc1ccc2c(c1)C(=O)c1cc(NC(=O)CCN3CCCC3)ccc1C2=O
growth percent at 10 µM [1]: 6.4%
growth percent at 10 µM [2]: 10.5%
growth percent at 10 µM [3]: 55.5%
growth, % of control at 10 µM [4]: -45.2%
growth, % of control at 10 µM [5]: 26.7%
growth, % of control at 10 µM [6]: -17.9%
residual activity [7]: 29%
growth percent at 10 µM [8]: 19.8%
growth percent at 10 µM [9]: 19.6%
growth percent at 10 µM [10]: 25.5%
growth, % of control at 10 µM [11]: 77.5%
growth, % of control at 10 µM [12]: 13.3%
growth percent at 10 µM [13]: 45.8%
viability at 48 h, 100 µM [14]: 39%
growth, % of control at 10 µM [15]: -29%
growth, % of control at 10 µM [16]: 31.2%
residual activity [17]: 109%
growth percent at 10 µM [18]: 7.04%
growth percent at 10 µM [37]: 41.1%
growth percent at 10 µM [19]: 58.7%
growth percent at 10 µM [20]: 3.74%
growth percent at 10 µM [21]: 59%
growth percent at 10 µM [22]: 49.8%
growth, % of control at 10 µM [23]: 5.26%
growth, % of control at 10 µM [24]: 42.7%
growth, % of control at 10 µM [25]: 5.27%
growth percent at 10 µM [26]: 85.8%
growth percent at 10 µM [27]: 31.5%
growth, % of control at 10 µM [28]: 47%
growth percent at 10 µM [29]: 40.5%
growth percent at 10 µM [31]: 23%
growth percent at 10 µM [32]: 36.9%
growth percent at 10 µM [33]: 47.9%
growth percent at 10 µM [34]: 68.8%
residual activity [35]: 17%
viability at 48 h, 10 µM [36]: 68%

O=C1c2ccc(NC(=O)C3CC3)cc2C(=O)c2cc(NC(=O)C3CC3)ccc21
growth percent at 10 µM [1]: 91.6%
growth percent at 10 µM [2]: 87.1%
growth percent at 10 µM [3]: 88.4%
growth, % of control at 10 µM [4]: 16.9%
growth, % of control at 10 µM [5]: 95.1%
growth, % of control at 10 µM [6]: 108%
residual activity [7]: 81%
growth percent at 10 µM [8]: 1.69%
growth percent at 10 µM [9]: 94.3%
growth percent at 10 µM [10]: 89%
growth, % of control at 10 µM [11]: 89.2%
growth, % of control at 10 µM [12]: 77.4%
growth percent at 10 µM [13]: 106%
viability at 48 h, 100 µM [14]: 47%
growth, % of control at 10 µM [15]: 91.9%
growth, % of control at 10 µM [16]: 136%
growth percent at 10 µM [18]: 86.2%
growth percent at 10 µM [37]: 101%
growth percent at 10 µM [19]: 94.3%
growth percent at 10 µM [20]: 90.7%
growth percent at 10 µM [21]: 79.8%
growth percent at 10 µM [22]: 97.5%
growth, % of control at 10 µM [23]: 119%
growth, % of control at 10 µM [24]: 81%
growth, % of control at 10 µM [25]: 95.5%
growth percent at 10 µM [26]: 62.5%
growth percent at 10 µM [27]: 95.8%
growth, % of control at 10 µM [28]: 91.8%
growth percent at 10 µM [29]: 94.9%
growth percent at 10 µM [31]: 94.3%
growth percent at 10 µM [32]: 103%
growth percent at 10 µM [33]: 88.4%
growth percent at 10 µM [34]: 97.3%
residual activity [35]: 81%
viability at 48 h, 10 µM [36]: 44%
